Calls of active or inactive are those of the source. The rule behind the calls is not given here.
Experiments:
[1] = target: T1, Estrogen receptor (Homo sapiens, UniProt P03372); test: Induction of ERalpha degradation in human MCF7 cells assessed as decrease in ERalpha protein level after 4 hrs by InCell Western assay; type: cell-based
T1 sequence (P03372 whole entry): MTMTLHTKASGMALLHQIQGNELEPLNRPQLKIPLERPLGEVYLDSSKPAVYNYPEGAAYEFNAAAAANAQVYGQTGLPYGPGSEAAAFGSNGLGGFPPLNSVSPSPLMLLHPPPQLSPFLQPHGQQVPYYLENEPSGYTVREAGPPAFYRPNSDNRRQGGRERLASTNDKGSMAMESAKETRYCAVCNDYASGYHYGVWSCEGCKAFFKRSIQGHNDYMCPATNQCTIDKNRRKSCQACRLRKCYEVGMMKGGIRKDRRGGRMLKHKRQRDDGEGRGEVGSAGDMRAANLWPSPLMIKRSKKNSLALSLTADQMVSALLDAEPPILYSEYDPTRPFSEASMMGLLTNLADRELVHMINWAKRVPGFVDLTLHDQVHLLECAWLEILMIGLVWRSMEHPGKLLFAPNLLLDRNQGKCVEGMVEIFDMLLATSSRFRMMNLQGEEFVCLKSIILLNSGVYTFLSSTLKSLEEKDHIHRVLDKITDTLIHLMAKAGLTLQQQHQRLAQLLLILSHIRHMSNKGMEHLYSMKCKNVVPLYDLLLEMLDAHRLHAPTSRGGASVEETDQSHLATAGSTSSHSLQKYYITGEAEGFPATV

[2] = tested on: MCF7; test: Antiproliferative activity against human MCF7 cells after 5 days by CellTiter-Glo assay; conditions: MCF7, 120 h
[3] = Oral bioavailability in rat at 10 mg/kg daily for 3 days measured on day 3 post last dose; type: ADME, organism-based; conditions: in vivo
[4] = tested on: Mus musculus; test: In vivo induction of ERalpha degradation in tumor of nude mouse xenografted with tamoxifen-resistant human MCF7 cells at 100 mg/kg, po daily for 28 days measured on day 28 post last dose; type: functional, organism-based
In short: (§1)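 Tamoxifen-resistant MCF-7 tumours grown subcutaneously in mice, with estradiol supplied from subcutaneous 0.72 mg estradiol pellets.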

[5] = tested on: MCF7; test: Antitumor activity against tamoxifen-resistant human MCF7 cells xenografted in nude mouse at 100 mg/kg, po daily for 28 days; type: functional, organism-based; in short: as §1
[6] = Unbound Cmax in nude mouse xenografted with tamoxifen-resistant human MCF7 cells at 100 mg/kg, po daily for 28 days measured on day 28 post last dose; type: ADME, organism-based; conditions: in vivo, 672 h
In short: (§2)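 Tamoxifen-resistant MCF-7 xenograft mice carrying subcutaneous 0.72 mg estradiol pellets. Plasma pharmacokinetics sampled on day 28 of the study, at take-down.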

[7] = AUC in rat at 10 mg/kg, po daily for 3 days measured on day 3 post last dose; type: ADME, organism-based; conditions: in vivo
[8] = Unbound fraction in mouse plasma; type: ADME, cell-free
[9] = Cmax in nude mouse xenografted with tamoxifen-resistant human MCF7 cells at 100 mg/kg, po daily for 28 days measured on day 28 post last dose; type: ADME, organism-based; design: dose 100 mg/kg, route oral; conditions: in vivo; in short: as §2
[10] = tested on: Rattus norvegicus; test: In vivo inverse agonist activity at ERalpha in CD-IGS rat assessed as decrease in uterine weight at 10 mg/kg, po for 3 consecutive days measured at 24 hrs post last dose; type: functional, organism-based
In short: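 Rat uterine wet weight assay run in agonist mode, with no ethynyl estradiol added. Oral dosing at 10 mg/kg for 3 days. Uterine weights compared with those of vehicle-treated animals.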

[11] = Clearance in rat at 10 mg/kg, po daily for 3 days measured on day 3 post last dose; type: ADME, organism-based; conditions: in vivo
[12] = Unbound AUC (0 to 24 hrs) in nude mouse xenografted with tamoxifen-resistant human MCF7 cells at 100 mg/kg, po daily for 28 days measured on day 28 post last dose; type: ADME, organism-based; conditions: in vivo; in short: as §2
[13] = AUC (0 to 24 hrs) in nude mouse xenografted with tamoxifen-resistant human MCF7 cells at 100 mg/kg, po daily for 28 days measured on day 28 post last dose; type: ADME, organism-based; design: time < 24 hr, dose 100 mg/kg, route oral; conditions: in vivo; in short: as §2
[14] = AUC in mouse at 10 mg/kg, po; type: ADME, organism-based; conditions: in vivo
[15] = tested on: Rattus norvegicus; test: In vivo agonist activity at ERalpha in CD-IGS rat assessed as increase in uterine weight at 60 mg/kg, po for 3 consecutive days measured at 24 hrs post last dose; type: functional, organism-based

Structure (SMILES): COC[C@@H]1CCN(CCOc2ccc(C3Oc4ccc(O)cc4C(C)=C3c3cccc(O)c3)cc2)C1 (some centres undefined)
- IC50 [1]: 0.3 nM
- IC50 [2]: 0.4 nM

Structure (SMILES): CC1=C(c2ccc(F)cc2)[C@H](c2ccc(OCCN3CC(CF)C3)cc2)Oc2ccc(O)cc21
- bioavailability [3]: 42%
- Activity [4]: Active
- Activity [5]: Active
- fCmax [6]: 0.009 µg/mL
- AUC at 72 h [7]: 1900 ng·h/mL
- Fu [8]: 0.4%
- Cmax [9]: 2300 ng/mL
- Activity [10]: Active
- CL/F [11]: 36 mL/min/kg
- fAUC [12]: 80 ng·h/mL
- IC50 [2]: 0.2 nM
- AUC at 24 h [13]: 21000 ng·h/mL

Structure (SMILES): CC1=C(c2cccc(O)c2)C(c2ccc(OCCN3CC(CF)C3)cc2)Oc2ccc(O)cc21 (centres undefined)
- AUC [14]: 160 ng·h/mL
- IC50 [2]: 0.2 nM

Structure (SMILES): CC1=C(c2ccc(C#N)cc2)C(c2ccc(OCCN3CC(CF)C3)cc2)Oc2ccc(O)cc21 (centres undefined)
- IC50 [1]: 0.2 nM
- IC50 [2]: 0.3 nM

Structure (SMILES): CC1=C(c2cccc(O)c2)C(c2ccc(OCCN3CC[C@@H](C(F)F)C3)cc2)Oc2ccc(O)cc21 (some centres undefined)
- IC50 [1]: 0.2 nM
- IC50 [2]: 0.4 nM

Structure (SMILES): CC/C(=C(\c1ccccc1)c1ccc(OCCN(C)C)cc1)c1ccccc1
- Activity [15]: Active

Structure (SMILES): CC1=C(c2cccc(O)c2)C(c2ccc(OC[C@H](C)N3CC(CF)C3)cc2)Oc2ccc(O)cc21 (some centres undefined)
- IC50 [1]: 0.2 nM
- IC50 [2]: 0.3 nM

Structure (SMILES): CC1=C(c2cccc(O)c2)C(c2ccc(OCCN3CC[C@@H](C#N)C3)cc2)Oc2ccc(O)cc21 (some centres undefined)
- IC50 [1]: 0.8 nM
- IC50 [2]: 3.6 nM

Structure (SMILES): CC1=C(c2cccc(O)c2)C(c2ccc(OCCN3CCC[C@H]3CF)cc2)Oc2ccc(O)cc21 (some centres undefined)
- IC50 [1]: 0.2 nM
- IC50 [2]: 1.4 nM

Structure (SMILES): CC1=C(c2cccc(O)c2)[C@H](c2ccc(OC[C@H](C)N3CC[C@@H](C)C3)cc2)Oc2ccc(O)cc21
- bioavailability [3]: < 15%
- Activity [4]: Active
- Activity [5]: inactive
- fCmax [6]: 0.021 µg/mL
- Fu [8]: 1.6%
- Cmax [9]: 1300 ng/mL
- CL/F [11]: > 60 mL/min/kg
- fAUC [12]: 190 ng·h/mL
- AUC at 24 h [13]: 12000 ng·h/mL

Structure (SMILES): CC1=C(c2cccc(O)c2)C(c2ccc(OCCN3CC[C@@H](CF)C3)cc2)Oc2ccc(O)cc21 (some centres undefined)
- AUC [14]: 40 ng·h/mL
- IC50 [1]: 0.1 nM
- IC50 [2]: 0.2 nM

Source: ChEMBL document CHEMBL4330143, “Maximizing ER-α Degradation Maximizes Activity in a Tamoxifen-Resistant Breast Cancer Model: Identification of GDC-0927” (ACS Med Chem Lett, 2019)
